Data set [1] deals with Syrian golden hamster. Description: Toxicity in Syrian hamster infected with Leishmania tropica MHOM/MA/1988/LEM1314 promastigotes assessed as change in body weight at 200 mg/kg administered through oral gavage for 3 weeks starting at week 7 post infection measured during compound dosing or measured 1 week post last dose. The data set is classed as organism-based, Mesocricetus auratus. The note with it: in vivo, 168 h. A digest of the protocol: (§1)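 Infected hamsters were treated daily for 21 days from week 7 post-infection (ointment 1–5%, 200 mg/kg gavage, or intralesional meglumine antimoniate 2 mg SbV/kg). Clinical signs and body weight were monitored during treatment and a 7-day follow-up. After sacrifice, liver and spleen were weighed and serum ALP, ALT, creatinine, urea and AST were measured with kits, compared with untreated infected animals.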

Data set [2] has as its system Leishmania tropica. The data set can be described thus: Antileishmanial activity against Leishmania tropica MHOM/MA/1988/LEM1314 promastigotes infected in Syrian hamster assessed as reduction in parasite load in liver at 2 mg/kg administered intralesionally once daily on footpad for 3 weeks starting at week 7 post infection measured 1 week post last dose by qPCR analysis relative to control. In kind it is functional, organism-based. A digest of the protocol: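 Hamsters were infected in the footpad and treated daily for 21 days from week 7 post-infection, n = 10/group, and sacrificed 1 week after the last dose. Footpad skin, liver and spleen DNA was assayed by L. tropica-specific TaqMan qPCR (chromosome 29 target), in triplicate with 50 ng DNA per 25 μL reaction. Load was interpolated from Ct on a calibration curve of promastigote DNA, relative to base-ointment controls.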

Data set [3] concerns Syrian golden hamster. The data set can be described thus: Toxicity in Syrian hamster infected with Leishmania tropica MHOM/MA/1988/LEM1314 promastigotes assessed as liver weight at 200 mg/kg administered through oral gavage for 3 weeks starting at week 7 post infection measured 1 week post last dose (reference value: 3.3 +/- 0.2 g). In kind it is organism-based, Mesocricetus auratus. The note with it: in vivo. A digest of the protocol:
as §1

Data set [4] deals with Syrian golden hamster. The data set can be described thus: Toxicity in Syrian hamster assessed as stress at 500 mg/kg, po or 5 % administered tropically on footpad for 28 days. In kind it is organism-based, Mesocricetus auratus. The settings on record: in vivo, 672 h.
Data set [5] relates to Syrian golden hamster. The data set can be described thus: Toxicity in Syrian hamster assessed as redness at 500 mg/kg, po or 5 % administered tropically on footpad for 28 days. The settings on record: in vivo, 672 h. In kind it is organism-based, Mesocricetus auratus.
In data set [6] the test system is Leishmania tropica. The data set can be described thus: Antileishmanial activity against Leishmania tropica MHOM/MA/1988/LEM1314 promastigotes infected in Syrian hamster assessed as reduction in amastigote levels in foodpad skin macerate at […] administered once daily through oral gavage for 3 weeks starting at week 7 post infection measured 1 week post last dose by Giemsa staining-based method. The data set is classed as functional.

The source made the active and inactive calls. No cut-off for these calls is given here.

Consider `CC(C)=CCC[C@](C)(O)[C@@H]1CC=C(C)CC1` [LEVOMENOL], for which the Activity entry with Syrian golden hamster [1] is reported as “Non-Toxic”; in the data set on Syrian golden hamster [3], 3 g; with Syrian golden hamster [4] it was “Non-Toxic”; in the data set on Syrian golden hamster [5], “Non-Toxic”. Also, the outcome in the data set on Leishmania tropica [2] and in the data set with Leishmania tropica [6] was Active.

The values are drawn from ChEMBL document CHEMBL3872233, “Topical Treatment of Leishmania tropica Infection Using (-)-α-Bisabolol Ointment in a Hamster Model: Effectiveness and Safety Assessment” (J Nat Prod, 2016).
